Read-outs that look alike come from different tables or passages of the source.
What was measured:
[1] = at 10 min, 25 mg/kg; ref 39 (Gooyit et al.); cited from earlier work
[2] = format: in vivo, C57Bl/6J mice; details: for FruArg concentration in plasma: mice, i.p. 2.5 μL/g BW of 40 mM FruArg
Outline: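 In male C57Bl/6J mice (8 weeks; i.p. 40 mM; n = 3 per time), terminal heparinized blood was taken by cardiac puncture at 15, 30, 60 and 180 min. Plasma was stored at −80 °C. Samples (25 μL plasma plus L-lysine-d8 internal standard) went through phospholipid-removal SPE, then C18 UPLC–MS/MS MRM. Quantitation used a plasma-matrix calibration with 1/x2 weighting. PK parameters came from a fit of the concentration–time curve.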

[3] = test system: lipopolysaccharide-induced mouse BV-2 microglial cells; details: lipopolysaccharide-induced BV-2 cells, concentration-dependent; cited from earlier work
[4] = format: in vivo, C57Bl/6J mice; details: mice, i.p. 40 mM, 2.5 μL/g BW, 15 min; cerebellum, cortex, striatum, hippocampus
Outline: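 Male C57Bl/6J mice, 8 weeks old, n = 3, given 40 mM test compound i.p. Brains were saline-perfused, dissected into regions, flash-frozen and stored at −80 °C. Tissue was homogenized in 3 vol water, then centrifuged 20 min at 4 °C. Supernatant (50 μL) was spiked with L-lysine-d8 internal standard and cleaned by phospholipid-removal SPE. Read-out: C18 UPLC–ESI–MS/MS (MRM), expressed as pmol/mg tissue, mean ± SE.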

[5] = Stability of the FruArg stock solution; format: physicochemical; details: 200 mM hydroacetate salt in double-distilled water, at 4 °C
[6] = test system: mouse BV-2 microglial cells; details: cited from earlier work
[7] = mice plasma, i.p. 40 mM, 2.5 μL/g BW

clearance (Cl) [2, 7] | elimination rate (k) [2, 7] | half-life (t1/2) [2, 7] | volume distribution (VD) [2, 7] | AUC0→∞ ([2]; mice plasma, i.p. 40 mM, 2.5 μL/g BW, extrapolated to infinity) | clearance (Cl) ([2]; mice plasma, i.p. 40 mM, 2.5 μL/g BW, unit as in Table 2) | FruArg concentration in plasma ([2]; 15 min, average n = 3 ± SE) | FruArg concentration in plasma ([2]; 30 min, average n = 3 ± SE) | FruArg concentration in plasma ([2]; 60 min, average n = 3 ± SE) | FruArg concentration in plasma ([2]; 180 min, plasma LOQ 1 μM) | FruArg concentration in brain tissue, all four subregions [4] | stability of stock solution [5] | SMILES | concentration in the brain tissue [1] | nitric oxide (NO) production [3] | cell viability [6]
– | – | – | – | – | – | – | – | – | – | – | – | O=S(=O)(CC1CS1)c1ccc(Oc2ccccc2)cc1 (stereo not drawn) [SB-3CT] | 5.0 ± 0.8 pmol/mg | – | –
1.8 × 10^–4 L·min | 6.91 × 10^–2 min^–1 | 10.03 min | 2.63 × 10^–3 L | 4930 µM·min | 1.8 × 10^–4 L·min^–1 | 111 ± 3 µM | 33 ± 9 µM | 5 ± 2 µM | below the LOQ | 4–7 pmol/mg tissue | at least 6 months | N=C(N)NCCC[C@H](NCC(=O)[C@@H](O)[C@H](O)[C@H](O)CO)C(=O)O [FruArg, N-α-(1-deoxy-D-fructos-1-yl)-L-arginine] | – | suppressing nitric oxide (NO) production | without affecting the cell viability
